In ChEMBL document CHEMBL2424622, “Development of amino-pyrimidine inhibitors of c-Jun N-terminal kinase (JNK): kinase profiling guided optimization of a 1,2,3-benzotriazole lead” (Bioorg Med Chem Lett, 2013) one finds inhibition data, which are given here for four compounds.

The target of experiment [1] is Hepatocyte growth factor receptor (Homo sapiens) (UniProt P08581). Description: Competitive binding affinity to MET (unknown origin) at 10 uM in presence of ATP relative to control.
For experiment [2], the species on record is Homo sapiens. Description: Competitive binding affinity to EGFR S752 to I759 deletion mutant (unknown origin) at 10 uM in presence of ATP relative to control.
The target in experiment [3] is Serine/threonine-protein kinase N2 (Homo sapiens) (UniProt Q16513). Description: Competitive binding affinity to PKN2 (unknown origin) at 10 uM in presence of ATP relative to control. An outline of the steps: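 In vitro ATP-site competition binding assay across a diverse panel of 128 kinases, with compound tested at a single concentration. Kinase selectivity scores (S15) were calculated from the panel profiles.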

For experiment [4], the target named is T1, Serine/threonine-protein kinase NLK (Homo sapiens) (UniProt Q9UBE8).
T1 sequence (whole entry): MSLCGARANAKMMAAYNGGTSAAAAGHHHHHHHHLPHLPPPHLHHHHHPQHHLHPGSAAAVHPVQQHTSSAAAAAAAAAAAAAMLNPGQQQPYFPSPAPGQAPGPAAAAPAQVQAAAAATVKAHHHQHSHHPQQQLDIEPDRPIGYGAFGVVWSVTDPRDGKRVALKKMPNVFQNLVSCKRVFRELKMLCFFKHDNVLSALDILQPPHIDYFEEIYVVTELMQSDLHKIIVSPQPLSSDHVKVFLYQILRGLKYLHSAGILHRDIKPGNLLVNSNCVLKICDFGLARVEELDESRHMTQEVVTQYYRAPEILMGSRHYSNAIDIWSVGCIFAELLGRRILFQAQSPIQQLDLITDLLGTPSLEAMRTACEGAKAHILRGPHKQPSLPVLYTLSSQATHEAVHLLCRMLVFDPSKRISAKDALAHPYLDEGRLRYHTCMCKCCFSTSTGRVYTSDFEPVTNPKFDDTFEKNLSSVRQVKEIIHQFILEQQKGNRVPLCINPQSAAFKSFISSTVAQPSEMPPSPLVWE
Description: Competitive binding affinity to NLK (unknown origin) at 10 uM in presence of ATP relative to control.

Experiment [5] addresses T2, Serine/threonine-protein kinase 3 (Homo sapiens) (UniProt Q13188).
T2 sequence (whole entry): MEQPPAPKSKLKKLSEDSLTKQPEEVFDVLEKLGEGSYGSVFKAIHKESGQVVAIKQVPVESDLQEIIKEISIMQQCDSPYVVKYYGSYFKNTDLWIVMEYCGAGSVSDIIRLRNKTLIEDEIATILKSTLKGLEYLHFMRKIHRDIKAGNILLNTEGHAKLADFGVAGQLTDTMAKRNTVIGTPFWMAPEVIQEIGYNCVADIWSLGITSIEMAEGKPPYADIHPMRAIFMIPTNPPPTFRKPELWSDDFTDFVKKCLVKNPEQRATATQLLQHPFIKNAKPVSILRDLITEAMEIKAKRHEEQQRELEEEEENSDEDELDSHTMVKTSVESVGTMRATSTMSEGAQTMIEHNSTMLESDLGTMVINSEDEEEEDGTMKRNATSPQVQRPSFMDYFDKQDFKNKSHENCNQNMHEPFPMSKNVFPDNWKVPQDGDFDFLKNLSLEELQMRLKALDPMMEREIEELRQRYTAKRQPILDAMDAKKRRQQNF
Description: Competitive binding affinity to MST2 (unknown origin) at 10 uM in presence of ATP relative to control.

The target in experiment [6] is T3, Serine/threonine-protein kinase LATS1 (Homo sapiens) (UniProt O95835).
T3 sequence (whole entry): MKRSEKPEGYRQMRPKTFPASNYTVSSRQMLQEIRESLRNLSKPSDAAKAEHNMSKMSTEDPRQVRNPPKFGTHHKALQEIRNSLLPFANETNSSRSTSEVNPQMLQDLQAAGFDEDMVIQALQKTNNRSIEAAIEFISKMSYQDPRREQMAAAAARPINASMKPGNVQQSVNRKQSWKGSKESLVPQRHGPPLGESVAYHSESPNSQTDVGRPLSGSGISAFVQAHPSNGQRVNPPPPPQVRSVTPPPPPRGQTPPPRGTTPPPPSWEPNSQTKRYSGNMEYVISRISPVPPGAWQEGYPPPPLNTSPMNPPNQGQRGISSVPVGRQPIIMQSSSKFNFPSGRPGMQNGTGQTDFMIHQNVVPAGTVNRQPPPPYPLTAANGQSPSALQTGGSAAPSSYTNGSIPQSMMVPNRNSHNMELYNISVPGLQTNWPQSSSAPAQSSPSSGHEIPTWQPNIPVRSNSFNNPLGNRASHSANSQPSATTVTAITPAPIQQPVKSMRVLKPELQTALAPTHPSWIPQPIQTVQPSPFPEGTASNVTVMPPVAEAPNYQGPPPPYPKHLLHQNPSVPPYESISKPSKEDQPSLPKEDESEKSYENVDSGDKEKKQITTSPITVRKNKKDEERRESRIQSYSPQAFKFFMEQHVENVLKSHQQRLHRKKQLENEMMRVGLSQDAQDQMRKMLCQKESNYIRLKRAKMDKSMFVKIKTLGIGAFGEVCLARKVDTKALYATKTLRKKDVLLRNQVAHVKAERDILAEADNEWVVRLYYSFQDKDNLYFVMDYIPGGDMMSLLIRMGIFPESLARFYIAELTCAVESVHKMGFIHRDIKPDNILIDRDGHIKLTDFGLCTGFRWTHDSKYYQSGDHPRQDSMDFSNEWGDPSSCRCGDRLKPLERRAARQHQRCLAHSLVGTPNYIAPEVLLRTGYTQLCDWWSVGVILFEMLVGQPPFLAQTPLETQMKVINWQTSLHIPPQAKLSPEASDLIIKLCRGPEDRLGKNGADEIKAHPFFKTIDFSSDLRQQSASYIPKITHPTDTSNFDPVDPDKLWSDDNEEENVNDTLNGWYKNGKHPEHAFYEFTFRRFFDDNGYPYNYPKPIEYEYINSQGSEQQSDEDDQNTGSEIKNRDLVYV
As to the kind of experiment: Competitive binding affinity to LATS1 (unknown origin) at 10 uM in presence of ATP relative to control.

Structures are written as SMILES. Where only a bound is given, the exact number is not on record here.

Sequence of Serine/threonine-protein kinase N2 (Homo sapiens) (Q16513 whole entry, looked up): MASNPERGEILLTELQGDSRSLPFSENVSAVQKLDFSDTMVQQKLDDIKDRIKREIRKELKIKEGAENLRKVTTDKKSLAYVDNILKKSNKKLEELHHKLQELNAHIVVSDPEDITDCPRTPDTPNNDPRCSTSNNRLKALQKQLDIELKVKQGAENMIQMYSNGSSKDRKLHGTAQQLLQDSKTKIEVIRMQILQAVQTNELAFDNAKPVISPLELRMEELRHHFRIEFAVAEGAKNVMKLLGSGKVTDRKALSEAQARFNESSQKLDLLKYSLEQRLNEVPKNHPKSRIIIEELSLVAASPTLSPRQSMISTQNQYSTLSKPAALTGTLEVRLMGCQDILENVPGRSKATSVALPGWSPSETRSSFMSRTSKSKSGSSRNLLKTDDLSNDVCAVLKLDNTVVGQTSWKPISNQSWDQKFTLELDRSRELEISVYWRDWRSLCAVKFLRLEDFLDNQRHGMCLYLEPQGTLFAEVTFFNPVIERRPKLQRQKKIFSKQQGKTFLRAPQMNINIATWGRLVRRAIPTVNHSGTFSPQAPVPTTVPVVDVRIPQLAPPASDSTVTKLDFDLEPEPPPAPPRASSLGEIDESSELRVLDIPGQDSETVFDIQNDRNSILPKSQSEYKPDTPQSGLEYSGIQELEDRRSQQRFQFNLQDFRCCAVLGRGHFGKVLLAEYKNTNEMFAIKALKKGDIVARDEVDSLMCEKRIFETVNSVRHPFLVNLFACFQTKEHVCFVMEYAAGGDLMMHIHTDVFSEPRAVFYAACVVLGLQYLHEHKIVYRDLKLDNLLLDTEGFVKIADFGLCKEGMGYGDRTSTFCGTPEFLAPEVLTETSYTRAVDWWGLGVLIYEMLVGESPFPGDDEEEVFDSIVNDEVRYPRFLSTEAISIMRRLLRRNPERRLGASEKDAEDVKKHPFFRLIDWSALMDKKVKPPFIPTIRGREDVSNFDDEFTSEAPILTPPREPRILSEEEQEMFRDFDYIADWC
Sequence of Hepatocyte growth factor receptor (Homo sapiens) (P08581 whole entry): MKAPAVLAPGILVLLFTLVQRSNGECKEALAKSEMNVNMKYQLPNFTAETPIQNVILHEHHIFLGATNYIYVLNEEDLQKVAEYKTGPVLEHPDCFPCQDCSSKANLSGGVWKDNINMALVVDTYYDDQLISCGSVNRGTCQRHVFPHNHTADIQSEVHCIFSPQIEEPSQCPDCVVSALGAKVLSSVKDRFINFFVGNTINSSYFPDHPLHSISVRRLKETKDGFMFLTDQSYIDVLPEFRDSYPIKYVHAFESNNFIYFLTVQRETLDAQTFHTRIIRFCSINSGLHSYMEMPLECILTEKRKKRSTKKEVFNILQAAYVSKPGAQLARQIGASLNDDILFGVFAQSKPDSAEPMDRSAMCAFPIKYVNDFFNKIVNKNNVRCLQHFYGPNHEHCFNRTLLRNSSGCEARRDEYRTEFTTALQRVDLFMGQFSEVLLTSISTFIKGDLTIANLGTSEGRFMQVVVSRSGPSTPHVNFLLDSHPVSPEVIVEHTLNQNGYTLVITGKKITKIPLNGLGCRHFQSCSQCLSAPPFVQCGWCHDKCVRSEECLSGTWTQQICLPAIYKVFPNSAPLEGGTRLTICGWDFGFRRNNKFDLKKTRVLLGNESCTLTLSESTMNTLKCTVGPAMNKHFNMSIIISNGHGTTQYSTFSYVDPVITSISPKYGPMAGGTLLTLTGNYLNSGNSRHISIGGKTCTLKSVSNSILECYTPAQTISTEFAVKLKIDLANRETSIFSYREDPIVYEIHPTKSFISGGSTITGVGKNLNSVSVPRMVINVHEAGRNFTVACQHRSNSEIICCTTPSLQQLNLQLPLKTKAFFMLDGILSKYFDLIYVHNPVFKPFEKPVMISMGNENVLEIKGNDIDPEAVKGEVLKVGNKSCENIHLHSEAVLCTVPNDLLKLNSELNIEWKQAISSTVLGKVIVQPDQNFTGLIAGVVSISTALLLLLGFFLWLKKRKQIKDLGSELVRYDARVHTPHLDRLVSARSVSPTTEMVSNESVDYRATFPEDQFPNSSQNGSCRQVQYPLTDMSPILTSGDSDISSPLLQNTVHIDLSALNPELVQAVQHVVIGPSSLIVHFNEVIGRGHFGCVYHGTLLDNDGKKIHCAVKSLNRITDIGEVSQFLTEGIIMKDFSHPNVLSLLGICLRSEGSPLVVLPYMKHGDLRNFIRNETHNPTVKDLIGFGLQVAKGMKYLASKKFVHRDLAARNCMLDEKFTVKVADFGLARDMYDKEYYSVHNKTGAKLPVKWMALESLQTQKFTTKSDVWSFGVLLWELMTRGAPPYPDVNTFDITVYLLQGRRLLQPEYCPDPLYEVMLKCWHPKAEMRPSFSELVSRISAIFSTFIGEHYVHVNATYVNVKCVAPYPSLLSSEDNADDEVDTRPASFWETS

One may read the inhibition as the share of the control response that was lost under treatment. With `O[C@H]1CC[C@H](Nc2nccc(-c3n[nH]c4ccccc34)n2)CC1`, the inhibition in experiment [1] is 98%; in experiment [2], below 50%; in experiment [3] it was 67%; in experiment [4], 90%.

With `O[C@H]1CC[C@H](Nc2nccc(-n3ccc4ccccc43)n2)CC1`, the inhibition in experiment [1] was 93%; in experiment [5] it was below 50%; in experiment [2] it was below 50%; in experiment [3], below 50%; in experiment [6], below 50%; in experiment [4] it was below 50%.

With `O[C@H]1CC[C@H](Nc2nccc(-n3ncc4ccccc43)n2)CC1`, the inhibition in experiment [1] is 96%; in experiment [5], 81%; in experiment [2], below 50%; in experiment [3], below 50%; in experiment [6], below 50%; in experiment [4], below 50%.

In the case of `O[C@H]1CC[C@H](Nc2nccc(-n3nnc4ccccc43)n2)CC1`, the inhibition in experiment [1] is 97%; in experiment [5], 95%; in experiment [2], below 50%; in experiment [3] it was 69%; in experiment [6], below 50%; in experiment [4], below 50%.
